From ChEMBL document CHEMBL1828506, “New fluorine-containing hydrazones active against MDR-tuberculosis” (Eur J Med Chem, 2011)
Converted amounts (≈) assume the structure as drawn.

Columns and labels:
[1] = test system: Mycobacterium tuberculosis; experiment: Antimycobacterial activity against Mycobacterium tuberculosis H37Rv ATCC 27294 after 28 days by colony forming unit determination; type: functional; settings: H37Rv ATCC 27294, 672 h
Summary of the method: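 Compounds added to Sula liquid medium as DMSO solutions (DMSO at most 2%), incubated at 37 °C for 28 days. MIC is the lowest concentration giving visible growth inhibition. Activity was confirmed by CFU counts after subculture onto drug-free Löwenstein-Jensen solid medium.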

[2] = Selectivity index, ratio of IC50 for human HepG2 cells to MIC for Mycobacterium tuberculosis H37Rv ATCC 27294; type: functional
Mycobacterium avium [3] = experiment: Antimycobacterial activity against Mycobacterium avium CNTC 330/88 after 14 days; type: functional; settings: CNTC 330/88, 336 h
Mycobacterium avium [4] = experiment: Antimycobacterial activity against Mycobacterium avium CNTC 330/88 after 21 days; type: functional; settings: CNTC 330/88, 504 h
Mycobacterium kansasii [5] = experiment: Antimycobacterial activity against Mycobacterium kansasii CNTC My 235/80 after 7 days; type: functional; settings: CNTC My 235/80, 168 h
Mycobacterium kansasii [6] = experiment: Antimycobacterial activity against Mycobacterium kansasii CNTC My 235/80 after 14 days; type: functional; settings: CNTC My 235/80, 336 h
Mycobacterium kansasii [7] = experiment: Antimycobacterial activity against Mycobacterium kansasii CNTC My 235/80 after 21 days; type: functional; settings: CNTC My 235/80, 504 h
Mycobacterium kansasii [8] = experiment: Antimycobacterial activity against Mycobacterium kansasii CNTC 6509/96 after 7 days; type: functional; settings: CNTC 6509/96, 168 h
Mycobacterium kansasii [9] = experiment: Antimycobacterial activity against Mycobacterium kansasii CNTC 6509/96 after 14 days; type: functional; settings: CNTC 6509/96, 336 h
Mycobacterium kansasii [10] = experiment: Antimycobacterial activity against Mycobacterium kansasii CNTC 6509/96 after 21 days; type: functional; settings: CNTC 6509/96, 504 h
HepG2 = experiment: Cytotoxicity against human HepG2 cells measured after overnight incubation by MTT assay; type: cell-based
Summary of the method: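 HepG2 cells in phenol-red-free RPMI-1640 with 10% FCS, 2 mM L-glutamine and gentamycin, seeded at 5 × 10³ per well. After 24 h at 37 °C, cells were exposed overnight to compound in serum-free medium. MTT (2 mg/mL) for 4 h, formazan dissolved in DMSO, read as OD540 minus OD620. % cytotoxicity versus untreated controls; IC50 taken from dose-response curves. Two independent experiments, 4–8 parallel measurements.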

PBMC = experiment: Cytotoxicity against human PBMC measured after overnight incubation by MTT assay; type: cell-based
Summary of the method: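 Freshly prepared human PBMC in phenol-red-free RPMI-1640 with 10% FCS, 2 mM L-glutamine and gentamycin, 2.0 × 10⁵ cells per well. After 24 h at 37 °C, overnight compound exposure in serum-free medium. MTT for 4 h, formazan in DMSO, OD540 minus OD620. % cytotoxicity versus controls; IC50 from dose-response curves. Two independent experiments.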

SH-SY5Y = experiment: Cytotoxicity against human SH-SY5Y cells measured after overnight incubation by MTT assay; type: cell-based
Summary of the method: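 SH-SY5Y neuroblastoma cells in phenol-red-free DMEM with 10% FCS, 2 mM L-glutamine, gentamycin and 1% NEAA, 7.5 × 10³ per well. After 24 h at 37 °C, overnight compound exposure in serum-free medium. MTT readout (OD540 minus OD620) against untreated controls; IC50 from dose-response curves. Two independent experiments.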

| SMILES | MIC [1] [µg/mL] | Selectivity Index [2] | MIC (Mycobacterium avium [3]) [µM] | MIC (Mycobacterium avium [4]) [µM] | MIC (Mycobacterium kansasii [5]) [µM] | MIC (Mycobacterium kansasii [6]) [µM] | MIC (Mycobacterium kansasii [7]) [µM] | MIC (Mycobacterium kansasii [8]) [µM] | MIC (Mycobacterium kansasii [9]) [µM] | MIC (Mycobacterium kansasii [10]) [µM] | IC50 (HepG2) [µM] | IC50 (PBMC) [µM] | IC50 (SH-SY5Y) [µM] |
| --- | --- | --- | --- | --- | --- | --- | --- | --- | --- | --- | --- | --- | --- |
| CCn1cc(C(=O)O)c(=O)c2cc(F)c(N3CCN(/C=N/NC(=O)c4ccc(C(F)(F)F)cc4)CC3)cc21 | 5 (≈ 9.37 µM) | 3.98 | 500 (≈ 267 µg/mL) | 500 (≈ 267 µg/mL) | 2 (≈ 1.07 µg/mL) | 4 (≈ 2.13 µg/mL) | 8 (≈ 4.27 µg/mL) | 2 (≈ 1.07 µg/mL) | 4 (≈ 2.13 µg/mL) | 8 (≈ 4.27 µg/mL) | > 37.3 | 262 | 107 |
| CCn1cc(C(=O)O)c(=O)c2cc(F)c(N3CCN(/C=N/NC(=O)c4ccc(F)cc4)CC3)cc21 | – | – | 125 (≈ 60.4 µg/mL) | 250 (≈ 121 µg/mL) | 16 (≈ 7.74 µg/mL) | 32 (≈ 15.5 µg/mL) | 62.5 (≈ 30.2 µg/mL) | 32 (≈ 15.5 µg/mL) | 62.5 (≈ 30.2 µg/mL) | 62.5 (≈ 30.2 µg/mL) | > 797 | > 331 | – |
| CCn1cc(C(=O)O)c(=O)c2cc(F)c(N3CCN(/C=N/NC(=O)c4cccc(F)c4)CC3)cc21 | 6 (≈ 12.4 µM) | 31.67 | 125 (≈ 60.4 µg/mL) | 250 (≈ 121 µg/mL) | 16 (≈ 7.74 µg/mL) | 32 (≈ 15.5 µg/mL) | 62.5 (≈ 30.2 µg/mL) | 16 (≈ 7.74 µg/mL) | 16 (≈ 7.74 µg/mL) | 32 (≈ 15.5 µg/mL) | > 393 | > 393 | > 430 |
| O=C(N/N=C/NC(=O)c1cnccn1)c1ccc(C(F)(F)F)cc1 | – | – | > 1000 | > 1000 | 250 (≈ 84.3 µg/mL) | 250 (≈ 84.3 µg/mL) | 250 (≈ 84.3 µg/mL) | 250 (≈ 84.3 µg/mL) | 500 (≈ 169 µg/mL) | 500 (≈ 169 µg/mL) | > 624 | – | – |
| O=C(N/N=C/NC(=O)c1cnccn1)c1cccc(F)c1 | – | – | > 500 | > 500 | 250 (≈ 71.8 µg/mL) | 250 (≈ 71.8 µg/mL) | > 500 | 250 (≈ 71.8 µg/mL) | > 500 | > 500 | > 130 | > 305 | – |
| Nc1ccc(C(=O)O)c(O)c1 [AMINOSALICYLIC ACID] | 0.2 (≈ 1.31 µM) | – | 32 (≈ 4.9 µg/mL) | 125 (≈ 19.1 µg/mL) | 125 (≈ 19.1 µg/mL) | 1000 (≈ 153 µg/mL) | > 1000 | 32 (≈ 4.9 µg/mL) | 125 (≈ 19.1 µg/mL) | 500 (≈ 76.6 µg/mL) | – | – | – |
| O=C(O)c1cn(C2CC2)c2cc(N3CCNCC3)c(F)cc2c1=O [CIPROFLOXACIN] | 0.5 (≈ 1.51 µM) | 333.33 | 62.5 (≈ 20.7 µg/mL) | 62.5 (≈ 20.7 µg/mL) | 1 (≈ 0.331 µg/mL) | 2 (≈ 0.663 µg/mL) | 2 (≈ 0.663 µg/mL) | 1 (≈ 0.331 µg/mL) | 1 (≈ 0.331 µg/mL) | 2 (≈ 0.663 µg/mL) | > 500 | > 500 | > 500 |
| NNC(=O)c1ccncc1 [ISONIAZID] | 0.01 (≈ 0.0729 µM) | – | > 250 | > 250 | 250 (≈ 34.3 µg/mL) | > 250 | > 250 | 2 (≈ 0.274 µg/mL) | 4 (≈ 0.549 µg/mL) | 4 (≈ 0.549 µg/mL) | > 1000 | 4670 | – |
| CCn1cc(C(=O)O)c(=O)c2cc(F)c(N3CCNCC3)cc21 [NORFLOXACIN] | 5 (≈ 15.7 µM) | 31.85 | 125 (≈ 39.9 µg/mL) | 250 (≈ 79.8 µg/mL) | 8 (≈ 2.55 µg/mL) | 16 (≈ 5.11 µg/mL) | 16 (≈ 5.11 µg/mL) | 2 (≈ 0.639 µg/mL) | 8 (≈ 2.55 µg/mL) | 8 (≈ 2.55 µg/mL) | > 500 | > 500 | > 500 |
| NC(=O)c1cnccn1 [PYRAZINAMIDE] | – | – | 500 (≈ 61.6 µg/mL) | > 1000 | 500 (≈ 61.6 µg/mL) | > 1000 | > 1000 | 125 (≈ 15.4 µg/mL) | 1000 (≈ 123 µg/mL) | 1000 (≈ 123 µg/mL) | – | – | – |
